The experiment has as its system BMDM. The experiment in a line: Anti-osteoporosis activity in C57BL/6 mouse bone marrow macrophages assessed as inhibition of M-CSF/RANKL-induced osteoclast differentiation supplemented with fresh medium containing compounds every 2 days for 5 measured post-last dose by TRAP staining based assay. Type of experiment: functional, cell-based. To be noted: C57BL/6, BMDM, 5 days. Put shortly: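 Mouse (C57BL/6, 6-week) BMMs were plated at 6×10³ cells/well with M-CSF 30 ng/mL overnight, then given complete α-MEM with M-CSF and GST-rRANKL 100 ng/mL plus compound at varied concentrations, refreshed every 2 days. At day 5 cells were fixed in 4% paraformaldehyde and TRAcP-stained; TRAcP+ cells with >3 nuclei were counted.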

Turning to `Cc1cc(NC(=O)Cn2cc(-c3ccc(F)cc3)nn2)no1`, the IC50 is over 30 µM.

With `CCOC(=O)c1sc(NC(=O)Cn2cc(-c3ccc(F)cc3)nn2)nc1C`, the IC50 was determined as 0.66 µM.

On to `O=C(Cn1cc(-c2ccc(F)cc2)nn1)Nc1nc2ccccc2s1`, for which the IC50 is over 30 µM.

As for `COc1ccc(-c2cn(CC(=O)Nc3cc(C)on3)nn2)cc1`, the IC50 is over 30 µM.

For `Nc1cccc(-c2cn(CC(=O)Nc3nc4ccccc4s3)nn2)c1`, the IC50 was determined as 1.11 µM.

With `O=C(Cn1cc(-c2ccccc2Cl)nn1)Nc1nc2ccccc2s1`, the IC50 is over 30 µM.

Turning to `O=C(Cn1cc(-c2ccc([N+](=O)[O-])cc2)nn1)Nc1nccs1`, the IC50 amounted to 1.04 µM.

With `CCCn1c(=O)c(C(=O)Nc2nccs2)c(O)c2ccccc21`, the IC50 is 3.98 µM.

In the case of `Cc1csc(NC(=O)Cn2cc(-c3ccccc3Cl)nn2)n1`, the IC50 stood at 1.24 µM.

For `Cc1csc(NC(=O)Cn2cc(-c3ccc(Cl)cc3)nn2)n1`, the IC50 came out at 0.52 µM.

`Cc1csc(NC(=O)Cn2cc(-c3ccc(C(=O)O)cc3)nn2)n1`: the IC50 was over 30 µM.

In the case of `CCOc1cc(C(=O)Nc2nccs2)cc(OCC)c1OCC`, the IC50 was 6.75 µM.

Regarding `COC(=O)c1ccc(-c2cn(CC(=O)Nc3nc4ccccc4s3)nn2)cc1`, the IC50 was over 30 µM.

With `Nc1cccc(-c2cn(CC(=O)Nc3nccs3)nn2)c1`, the IC50 was determined as 1.27 µM.

Turning to `N#Cc1ccc(C(=O)Nc2nccs2)cc1`, the 50% inhibitory concentration (IC50) was over 30 µM.

In the case of `COc1ccc(-c2cn(CC(=O)Nc3nc(C)cs3)nn2)cc1`, the IC50 is 3.89 µM.

For the compound `COc1cccc(-c2cn(-c3ccc(C(F)(F)F)cc3)nc2C(=O)N2CCc3ccccc3C2)c1`, the IC50 is over 30 µM.

Regarding `CCOC(=O)c1sc(NC(=O)Cn2cc(-c3cccs3)nn2)nc1C`, the IC50 was found to be 0.02 µM.

As to `CCOC(=O)c1sc(NC(=O)Cn2cc(-c3ccccc3Cl)nn2)nc1C`, the IC50 was found to be 0.13 µM.

As for `N#Cc1ccc(-c2cn(CC(=O)Nc3nccs3)nn2)cc1`, the IC50 was found to be 0.27 µM.

For `COC(=O)c1ccc(-c2cn(CC(=O)Nc3nc(C)cs3)nn2)cc1`, the IC50 is over 30 µM.

In the case of `Cc1csc(NC(=O)Cn2cc(-c3cccs3)nn2)n1`, the IC50 is 0.04 µM.

For `CCOC(=O)c1sc(NC(=O)Cn2cc(-c3ccncc3)nn2)nc1C`, the IC50 worked out at 0.12 µM.

Regarding `C#Cc1ccc(-c2cn(CC(=O)Nc3cc(C)on3)nn2)cc1`, the IC50 is over 30 µM.

For `O=C(NCc1ccco1)c1cc2ccccc2c(=O)o1`, the IC50 came out at 4.24 µM.

On to `COc1ccc(-c2cn(CC(=O)Nc3nc4ccccc4s3)nn2)cc1`, for which the IC50 stood at 1.33 µM.

`O=C(c1cc2ccccc2s1)N1CCOCC1`: the IC50 is 3.15 µM.

With `O=C(Cn1cc(-c2cccc(Cl)c2)nn1)Nc1nccs1`, the 50% inhibitory concentration (IC50) was over 30 µM.

Take `Cc1cc(NC(=O)Cn2cc(-c3cccc(Cl)c3)nn2)no1`: the IC50 is over 30 µM.

Take `O=C(Cn1cc(-c2ccncc2)nn1)Nc1nc2ccccc2s1`: the IC50 turned out to be 0.05 µM.

For the compound `COc1cccc(-c2cn(-c3ccc(C(F)(F)F)cc3)nc2C(=O)NCCCN(C)C)c1`, the IC50 was over 30 µM.

In the case of `CCOC(=O)c1ccccc1SCC(=O)Nc1nccs1`, the IC50 came to 3.98 µM.

On to `O=C(Cn1cc(-c2ccc([N+](=O)[O-])cc2)nn1)Nc1nc2ccccc2s1`, for which the IC50 was 3.28 µM.

Consider `Cc1cc(NC(=O)Cn2cc(-c3cccs3)nn2)no1`, for which the IC50 was over 30 µM.

On to `Cc1cc(NC(=O)Cn2cc(-c3ccc(Cl)cc3)nn2)no1`, for which the IC50 turned out to be 1.91 µM.

Consider `O=C(Cn1cc(-c2cccs2)nn1)Nc1nc2ccccc2s1`, for which the IC50 came out at 21.4 µM.

`Cc1nc(NC(=O)/C=C/c2ccc3c(c2)OCO3)sc1C`: the IC50 was 8.11 µM.

As for `O=C(C1=C(O)C(=O)N(CCCn2ccnc2)[C@@H]1c1cccc(O)c1)c1ccc2c(c1)OCCO2`, the IC50 turned out to be 2.7 µM.

`Cc1ccc(-c2csc(NCc3ccc(C)o3)n2)cc1`: the IC50 stood at 1.19 µM.

As for `Cc1ccc(-c2csc(NC(=O)c3ccc(C)o3)n2)cc1`, the half-maximal inhibitory concentration (IC50) was 4.03 µM.

In the case of `COc1cccc(-c2cn(-c3ccc(C(F)(F)F)cc3)nc2C(=O)N2CCN(c3ncccn3)CC2)c1`, the IC50 is over 30 µM.

For `Cc1csc(NC(=O)Cn2cc(-c3ccc(F)cc3)nn2)n1`, the IC50 stood at 0.25 µM.

Regarding `O=C(Nc1nc2ccccc2s1)c1cc2ccccc2c(=O)o1`, the IC50 worked out at 5.13 µM.

Regarding `COC(=O)c1ccc(-c2cn(CC(=O)Nc3cc(C)on3)nn2)cc1`, the IC50 was over 30 µM.

Consider `N#Cc1ccc(-c2cn(CC(=O)Nc3nc4ccccc4s3)nn2)cc1`, for which the IC50 is over 30 µM.

Consider `O=C(Cn1cc(-c2ccc(Cl)cc2)nn1)Nc1nc2ccccc2s1`, for which the IC50 turned out to be 0.13 µM.

With `O=C(Cn1cc(-c2cccs2)nn1)Nc1nccs1`, the IC50 was over 30 µM.

`Cc1csc(NC(=O)Cn2cc(-c3cccc(N)c3)nn2)n1`: the IC50 came out at 0.25 µM.

As for `CCOC(=O)c1sc(NC(=O)Cn2cc(-c3ccc(C#N)cc3)nn2)nc1C`, the IC50 worked out at 0.31 µM.

`C#Cc1ccc(-c2cn(CC(=O)Nc3nccs3)nn2)cc1`: the IC50 is over 30 µM.

For `Cc1cc(NC(=O)Cn2cc(-c3ccncc3)nn2)no1`, the IC50 was 0.43 µM.

In the case of `O=C(Cn1cc(-c2ccccc2Cl)nn1)Nc1nccs1`, the IC50 came out at 0.06 µM.

For `Cc1cnc(NC(=O)c2ccc3c(c2)OCO3)s1`, the IC50 was over 30 µM.

In the case of `Cc1cc(NC(=O)Cn2cc(-c3ccccc3Cl)nn2)no1`, the IC50 is over 30 µM.

As for `Cc1cc(NC(=O)Cn2cc(-c3ccc([N+](=O)[O-])cc3)nn2)no1`, the half-maximal inhibitory concentration (IC50) was 1.22 µM.

Regarding `Cc1csc(NC(=O)Cn2cc(-c3ccncc3)nn2)n1`, the IC50 was found to be 0.1 µM.

For the compound `Cc1cc(NC(=O)Cn2cc(-c3ccc(C#N)cc3)nn2)no1`, the half-inhibitory concentration (IC50) was found to be 9.32 µM.

As for `O=C(Cn1cc(-c2ccc(Cl)cc2)nn1)Nc1nccs1`, the 50% inhibitory concentration (IC50) is 1.1 µM.

Take `COc1ccc(-c2cn(CC(=O)Nc3nccs3)nn2)cc1`: the IC50 came out at 0.51 µM.

As for `O=C(Cn1cc(-c2ccc(F)cc2)nn1)Nc1nccs1`, the concentration for half-maximal inhibition (IC50) was determined as 0.19 µM.

Regarding `Cc1csc(NC(=O)Cn2cc(-c3ccc([N+](=O)[O-])cc3)nn2)n1`, the IC50 came to 0.19 µM.

Take `COc1cccc(OC)c1C(=O)Nc1nc(C)c(C(C)=O)s1`: the concentration for half-maximal inhibition (IC50) turned out to be 2.14 µM.

Take `CCCN1C(=O)c2ccc(C(=O)Nc3nccs3)cc2C1=O`: the IC50 worked out at 10 µM.

In the case of `CCOC(=O)c1sc(NC(=O)Cn2cc(-c3ccc([N+](=O)[O-])cc3)nn2)nc1C`, the IC50 turned out to be 1.84 µM.

On to `CCOC(=O)c1sc(NC(=O)Cn2cc(-c3ccc(Cl)cc3)nn2)nc1C`, for which the IC50 came out at 0.18 µM.

On to `CCOC(=O)c1sc(NC(=O)Cn2cc(-c3ccc(OC)cc3)nn2)nc1C`, for which the IC50 is 2.33 µM.

Regarding `COc1cccc(-c2cn(-c3ccc(C(F)(F)F)cc3)nc2C(=O)NC2CCCCC2)c1`, the IC50 was over 30 µM.

Regarding `CC(C)Oc1ccccc1C(=O)Nc1nccs1`, the IC50 stood at 12.6 µM.

The values are drawn from ChEMBL document CHEMBL4304759, “Identifying Novel Anti-Osteoporosis Leads with a Chemotype-Assembly Approach” (J Med Chem, 2019).
